Assay [1] deals with T1, 5-hydroxytryptamine receptor 1A (Homo sapiens, UniProt P08908).
T1 sequence (P08908 whole entry): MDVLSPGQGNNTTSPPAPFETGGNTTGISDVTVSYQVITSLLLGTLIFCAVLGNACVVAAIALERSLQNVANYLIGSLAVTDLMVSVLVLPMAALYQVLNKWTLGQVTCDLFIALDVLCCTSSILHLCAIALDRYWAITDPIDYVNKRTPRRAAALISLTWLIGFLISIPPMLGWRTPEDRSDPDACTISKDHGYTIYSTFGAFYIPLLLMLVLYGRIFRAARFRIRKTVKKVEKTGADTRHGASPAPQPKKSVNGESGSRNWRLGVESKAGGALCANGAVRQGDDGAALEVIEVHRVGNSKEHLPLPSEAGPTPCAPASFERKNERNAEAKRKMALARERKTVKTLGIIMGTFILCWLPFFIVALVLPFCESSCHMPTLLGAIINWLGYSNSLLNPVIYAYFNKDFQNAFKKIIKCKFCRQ
As to the kind of experiment: Displacement of [3H]8-OH-DPAT from 5-hydroxytryptamine 1A receptor expressed in CHO cell membranes. The method, boiled down: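 [3H]8-OH-DPAT (164.5 Ci/mmol, 1 nM) competition on CHO membranes expressing a cloned mammalian 5-HT1A receptor. Ten drug concentrations in duplicate. IC50 from a nonlinear single-site fit, converted to Ki with Cheng–Prusoff. Ki in nM ± SEM.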
A general note: In a radioligand displacement assay an active substance lowers the binding of a labelled ligand.

In assay [2] the target is Serotonin 2 (5-HT2) receptor (Homo sapiens, UniProt P41595+P28223+P28335). As to the kind of experiment: Binding affinity towards 5-hydroxytryptamine 2 receptor expressed in CHO cell membranes using [3H]ketanserin (60 Ci/mmol, 1 nM). An outline of the steps: (§1)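 Competition binding on membranes from CHO cells expressing a cloned mammalian 5-HT2 receptor, with [3H]ketanserin (60 Ci/mmol, 1 nM). Ten drug concentrations run in duplicate. IC50 from a nonlinear single-site fit, converted to Ki by Cheng–Prusoff. Ki reported in nM ± SEM.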

Assay [3] addresses T2, Adrenergic receptor alpha-1 (Rattus norvegicus, UniProt P15823+P23944+P43140).
T2 sequence (P15823 whole entry): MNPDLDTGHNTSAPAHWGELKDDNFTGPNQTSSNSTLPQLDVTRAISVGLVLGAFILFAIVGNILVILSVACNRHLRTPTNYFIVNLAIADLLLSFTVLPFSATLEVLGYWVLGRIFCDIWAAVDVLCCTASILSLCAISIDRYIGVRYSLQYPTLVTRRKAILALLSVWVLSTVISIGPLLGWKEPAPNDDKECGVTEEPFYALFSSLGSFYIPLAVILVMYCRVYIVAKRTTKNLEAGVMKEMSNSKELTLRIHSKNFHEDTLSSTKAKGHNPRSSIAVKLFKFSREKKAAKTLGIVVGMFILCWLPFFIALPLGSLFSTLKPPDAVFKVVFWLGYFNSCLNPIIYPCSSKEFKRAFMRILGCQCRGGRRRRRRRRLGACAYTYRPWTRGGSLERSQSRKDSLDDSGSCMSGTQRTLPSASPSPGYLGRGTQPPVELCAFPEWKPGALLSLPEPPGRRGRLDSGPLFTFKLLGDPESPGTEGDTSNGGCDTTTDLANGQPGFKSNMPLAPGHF
T2 sequence (P23944 whole entry): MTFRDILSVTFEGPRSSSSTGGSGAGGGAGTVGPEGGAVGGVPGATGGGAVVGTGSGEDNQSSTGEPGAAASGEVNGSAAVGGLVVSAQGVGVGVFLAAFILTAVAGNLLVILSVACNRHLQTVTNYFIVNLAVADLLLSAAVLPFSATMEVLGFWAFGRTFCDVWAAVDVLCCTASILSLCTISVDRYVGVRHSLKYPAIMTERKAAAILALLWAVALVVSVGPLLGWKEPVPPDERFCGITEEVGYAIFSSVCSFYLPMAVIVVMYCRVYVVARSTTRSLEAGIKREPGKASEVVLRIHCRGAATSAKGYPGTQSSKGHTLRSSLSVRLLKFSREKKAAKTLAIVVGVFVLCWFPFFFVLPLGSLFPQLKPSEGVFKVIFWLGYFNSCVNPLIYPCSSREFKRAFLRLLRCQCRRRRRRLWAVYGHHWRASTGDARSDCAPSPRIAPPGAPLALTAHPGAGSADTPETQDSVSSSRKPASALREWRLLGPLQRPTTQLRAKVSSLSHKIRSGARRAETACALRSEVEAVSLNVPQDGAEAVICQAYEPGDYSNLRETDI
T2 sequence (P43140 whole entry): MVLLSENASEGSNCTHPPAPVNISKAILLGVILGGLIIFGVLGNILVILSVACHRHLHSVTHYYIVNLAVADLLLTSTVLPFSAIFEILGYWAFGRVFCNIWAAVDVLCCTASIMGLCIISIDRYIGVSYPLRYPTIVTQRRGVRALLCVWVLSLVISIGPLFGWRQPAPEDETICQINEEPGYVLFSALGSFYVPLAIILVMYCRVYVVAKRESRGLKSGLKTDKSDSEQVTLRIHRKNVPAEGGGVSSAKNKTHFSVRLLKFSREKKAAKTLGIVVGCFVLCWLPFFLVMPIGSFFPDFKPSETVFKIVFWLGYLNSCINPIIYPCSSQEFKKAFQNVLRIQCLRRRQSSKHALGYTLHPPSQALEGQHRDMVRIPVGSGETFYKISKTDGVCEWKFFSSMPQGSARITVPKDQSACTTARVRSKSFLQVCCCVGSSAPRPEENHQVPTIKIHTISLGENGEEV
As to the kind of experiment: Binding affinity towards Alpha-1 adrenergic receptor from rat whole brain using [3H]prazosin (18.1 Ci/mmol,0.9nanoM)as radioligand. The method, boiled down:
(§2)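 Rat whole-brain membranes displaced by test drug from [3H]prazosin (18.1 Ci/mmol, 0.9 nM). Ten concentrations in duplicate. IC50 by nonlinear single-site fit, then Ki via Cheng–Prusoff. Ki given in nM ± SEM.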

Assay [4] has as its target T3, D(2) dopamine receptor (Homo sapiens, UniProt P14416). As to the kind of experiment: Binding affinity towards Dopamine receptor D2 from mammalian clones expressed in CHO cell membranes using 2 (86.1 Ci/mmol,1.7nanoM)as radioligand. An outline of the steps: (§3)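 Cloned mammalian D2 receptor in CHO cell membranes, radioligand [3H]U-86170 (86.1 Ci/mmol, 1.7 nM). Competition over ten drug concentrations in duplicate. IC50 from a single-site nonlinear fit, with Ki by Cheng–Prusoff. Values in nM ± SEM.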

The test system of assay [5] is Mus musculus. As to the kind of experiment: Result of hypothermia assay carried in Charles river CF-1 male mice at a dose of 1.3 mg/kg (s.c. administration). It is filed as functional. An outline of the steps: (§4)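 CF-1 male mice (18–22 g), four per dose, caged individually. Rectal temperature (°F) taken before dosing and 20 min after. A drop of 2 °F or more counted as positive. Doses started at 30 mg/kg and fell by half-log steps until 0/4 mice responded. Route: sc, 0.1 mL; po, 0.2 mL by oral syringe. ED50 by Spearman-Kärber.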

The subject of assay [6] is Mus musculus. Nature of the assay: Result of hypothermia assay carried in Charles river CF-1 male mice at a dose of 1.7 mg/kg (oral administration). It is filed as functional. An outline of the steps: as §4
Assay [7] has as its system Mus musculus. Nature of the assay: Result of hypothermia assay carried in Charles river CF-1 male mice at a dose of 17.3 mg/kg (s.c. administration). It is filed as functional. The method, boiled down:
(§5)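 Male CF-1 mice (18–22 g), four per dose, individually caged. Rectal temperature (°F) taken before and 20 min after a 0.1 mL sc injection. A fall of 2 °F or more counted as a positive hypothermic response. Doses started at 30 mg/kg and were lowered by half-log steps.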

For assay [8], the target named is T3, D(2) dopamine receptor. As to the kind of experiment: Compound was evaluated for the binding affinity towards Dopamine receptor D2 from mammalian clones expressed in CHO cell membranes using 2 (86.1 Ci/mmol,1.7nanoM)as radioligand. The method, boiled down: as §3
In assay [9] the test system is Mus musculus. As to the kind of experiment: Result of hypothermia assay carried in Charles river CF-1 male mice at a dose of 0.01 mg/kg (s.c. administration). It is filed as functional. The method, boiled down:
as §5

Assay [10] can be described thus: Compound was evaluated for the binding affinity towards 5-hydroxytryptamine 2 receptor from mammalian clones expressed in CHO cell membranes using [3H]-ketanserin as radioligand. An outline of the steps: as §1
Assay [11] deals with T2, Adrenergic receptor alpha-1. As to the kind of experiment: Compound was evaluated for the binding affinity towards Alpha-1 adrenergic receptor from rat whole brain using [3H]prazosin as radioligand. An outline of the steps: as §2
Assay [12] addresses T3, D(2) dopamine receptor. Nature of the assay: Compound was evaluated for the binding affinity towards Dopamine receptor D2 from mammalian clones expressed in CHO cell membranes using [3H]U-86170 as radioligand. An outline of the steps: as §3
Assay [13] has as its system Mus musculus. As to the kind of experiment: Result of hypothermia assay carried in Charles river CF-1 male mice at a dose of 30 mg/kg (s.c. administration). It is filed as functional. The method, boiled down: as §5

SMILES strings stand for the structures. A value given as a limit tells only on which side of the number the result lay.

One may read the Ki as the equilibrium dissociation constant of an inhibitor or competing ligand from its target.

T3 sequence (P14416 whole entry): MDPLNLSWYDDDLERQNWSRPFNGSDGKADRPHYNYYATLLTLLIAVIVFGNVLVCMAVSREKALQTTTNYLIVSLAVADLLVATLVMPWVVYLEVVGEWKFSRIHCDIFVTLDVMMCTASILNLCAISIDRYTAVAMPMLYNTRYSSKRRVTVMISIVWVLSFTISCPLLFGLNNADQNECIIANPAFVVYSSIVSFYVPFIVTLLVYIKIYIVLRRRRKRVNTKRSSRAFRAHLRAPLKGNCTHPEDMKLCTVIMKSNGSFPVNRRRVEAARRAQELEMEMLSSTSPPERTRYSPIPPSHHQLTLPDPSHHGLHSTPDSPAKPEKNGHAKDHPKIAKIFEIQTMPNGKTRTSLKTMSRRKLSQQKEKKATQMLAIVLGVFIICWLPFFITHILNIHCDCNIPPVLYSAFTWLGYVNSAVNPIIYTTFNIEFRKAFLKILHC

On to `COC(=O)c1cc2c3c(ccc2[nH]1)OCC(CNCCCc1ccccc1)O3` (stereo unspecified), for which the inhibition constant Ki in assay [1] was determined as 0.2 nM; in assay [2], 38.7 nM; in assay [3], 0.6 nM; in [4], 15.9 nM. Also, the Temperature decrease in [5] is recorded as 13.6 degrees F; in assay [6], 8.8 degrees F.
For `O=C1NCN(c2ccccc2)C12CCN(CC1COc3ccc4[nH]c(CO)cc4c3O1)CC2` (stereo unspecified), the Ki is 0.6 nM in [1], over 1722 nM in [2], 8.8 nM in assay [3] and 2 nM in [4].
`O=C(O)c1cc2c3c(ccc2[nH]1)OCC(CN1CCC2(CC1)C(=O)NCN2c1ccccc1)O3` (stereo unspecified): the Ki is 17.8 nM in assay [1], over 1722 nM in assay [2], over 862 nM in assay [3] and 58 nM in assay [4]. In assay [7], the Temperature decrease is listed as 3.6 degrees F.
As to `CCOC(=O)C1CCN(CC2COc3ccc4[nH]c(C(=O)OC)cc4c3O2)CC1` (stereo unspecified), the inhibition constant Ki is 1.2 nM in assay [1], 170 nM in assay [2], 12.3 nM in [3] and 255 nM in assay [4].
On the same counts, the results for `NC(=O)c1cc2c3c(ccc2[nH]1)OCC(CN1CCC2(CC1)C(=O)NCN2c1ccccc1)O3` (stereo unspecified) are 0.3 nM, over 1722 nM, 29.4 nM and 1.8 nM.
On the same counts, the results for `CCCCOC(=O)c1cc2c3c(ccc2[nH]1)OCC(CN1CCC2(CC1)C(=O)NCN2c1ccccc1)O3` (stereo unspecified) are 3 nM, 92.6 nM, 39.6 nM and 5.7 nM.
On to `O=C(OCc1ccccc1)c1cc2c3c(ccc2[nH]1)OCC(CN1CCC2(CC1)C(=O)NCN2c1ccccc1)O3` (stereo unspecified), for which the inhibition constant Ki in assay [1] is 1 nM; in assay [2], 143 nM; in assay [3] it was 30.4 nM; in assay [4], 5.8 nM. The same molecule registered a Temperature decrease in [7] of 5.6 degrees F.
For the molecule `COC(=O)c1cc2c3c(ccc2[nH]1)OCC(CN1CCC(Nc2ccccc2)(C(N)=O)CC1)O3` (stereo unspecified), the Ki in assay [1] is 22 nM; in [2] it was 171 nM; in assay [3] it was 19.8 nM; in [4], over 388 nM.
Take `O=C1NCN(c2ccccc2)C12CCN(CC1COc3ccc4[nH]ccc4c3O1)CC2` (stereo unspecified): the figures for the inhibitory constant (Ki) in assay [1] and in [8] were 0.4 nM and 0.2 nM, respectively.
On to `N#Cc1cc2c3c(ccc2[nH]1)OCC(CN1CCC2(CC1)C(=O)NCN2c1ccccc1)O3` (stereo unspecified), for which the inhibition constant Ki came to 0.5 nM in assay [1], 281 nM in [2], 6 nM in [3] and 1.5 nM in [4]. In addition, the Temperature decrease in assay [9] worked out at 13 degrees F.
As to `COC(=O)c1cc2c3c(ccc2[nH]1)OCC(CN1CCC(n2c(O)nc4ccccc42)CC1)O3` (stereo unspecified), the Ki in [1] worked out at 0.6 nM; in [2], 31.6 nM; in assay [3] it was 1.8 nM; in assay [4] it was 6.7 nM.
In the case of `COC(=O)c1cc2c3c(ccc2[nH]1)OCC(CN1CCC2(CC1)C(=O)NCN2c1ccccc1)O3` (stereo unspecified), the Ki worked out at 0.9 nM in assay [1], 640 nM in [10], 11.4 nM in assay [11] and 3.1 nM in assay [12]. Also, in assay [13], the Temperature decrease was 3.2 degrees F.
In the case of `O=C(NCCCc1ccccc1)c1cc2c3c(ccc2[nH]1)OCC(CNCCCc1ccccc1)O3` (stereo unspecified), the inhibition constant (Ki) is 1.6 nM in assay [1], 27.6 nM in assay [2], 11.4 nM in [3] and 41 nM in [4].

The values are drawn from ChEMBL document CHEMBL1125523, “Novel indolodioxanes with antihypertensive effects: potent ligands for the 5-HT1A receptor” (J Med Chem, 1992).
